One block for each compound: values may come before it.
Tests used:
[1] = test system: Radical scavenging activity; experiment: Antioxidant activity of the compound assessed as DPPH radical scavenging activity at 100 uM after 20 mins; type: functional
Outline: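 Sample solution (0.1 mM) was mixed with an equal volume of 0.1 mM DPPH in ethanol. After 20 min at room temperature, DPPH reduction was read as absorbance at 517 nm.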

[2] = molecular target: T1, Prostaglandin G/H synthase 1 (Ovis aries) (UniProt P05979); experiment: Inhibition of ovine COX1 peroxidase activity assessed as appearance of oxidized N,N,N,N'-tetramethyl-p-phenylenediamine by colorimetric analysis relative to control; set-up: concentration or dose not given beside the values; conditions: concentration not given here
T1 sequence (whole entry): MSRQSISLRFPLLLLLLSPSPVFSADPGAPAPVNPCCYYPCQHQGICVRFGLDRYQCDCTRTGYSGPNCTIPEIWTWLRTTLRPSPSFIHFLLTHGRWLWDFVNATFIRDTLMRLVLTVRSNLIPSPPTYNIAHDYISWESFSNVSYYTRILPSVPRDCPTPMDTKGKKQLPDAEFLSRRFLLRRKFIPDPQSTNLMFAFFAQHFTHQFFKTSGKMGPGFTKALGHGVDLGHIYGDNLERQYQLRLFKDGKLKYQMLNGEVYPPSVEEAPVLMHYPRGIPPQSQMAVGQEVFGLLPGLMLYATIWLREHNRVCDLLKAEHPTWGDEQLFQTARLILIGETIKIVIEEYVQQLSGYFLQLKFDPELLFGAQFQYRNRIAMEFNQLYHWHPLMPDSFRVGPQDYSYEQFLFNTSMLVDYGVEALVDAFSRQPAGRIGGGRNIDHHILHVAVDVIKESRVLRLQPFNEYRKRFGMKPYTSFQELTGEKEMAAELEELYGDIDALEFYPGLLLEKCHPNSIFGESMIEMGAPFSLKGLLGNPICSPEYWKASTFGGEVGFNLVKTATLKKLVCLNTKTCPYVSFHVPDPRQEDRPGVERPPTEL
Outline: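 Colorimetric ovine COX inhibitor screening kit: assay buffer, heme, COX-1 enzyme and sample (0.1 mM), with peroxidase activity read by absorbance at 590 nm. Percent inhibition = (1 − T/C) × 100, where C is the uninhibited well. Determinations were run in duplicate.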

Rattus norvegicus [3] = experiment: Antiinflammatory activity in rat assessed as inhibition of carrageenan-induced hind paw edema at 100 mg/kg, po administered 1 hr before carrageenan-challenge measured after 1 hr; type: functional
Outline: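 Rats (n = 6 per group) were dosed orally, with the vehicle group given 1% w/v gum acacia at 10 ml/kg p.o. One hour after dosing, 0.1 ml of 1% w/v carrageenan was injected subplantar into the hind paw. Paw volume was measured by plethysmometer volume displacement, immersing the paw to the lateral malleolus, at 1, 3 and 6 h after carrageenan.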

Rattus norvegicus [4] = experiment: Antiinflammatory activity in rat assessed as inhibition of carrageenan-induced hind paw edema at 100 mg/kg, po administered 1 hr before carrageenan-challenge measured after 6 hrs
Rattus norvegicus [5] = experiment: Antiinflammatory activity in rat assessed as inhibition of carrageenan-induced hind paw edema at 100 mg/kg, po administered 1 hr before carrageenan-challenge measured after 3 hrs
[6] = Antioxidant activity assessed as hydroxyl radical scavenging activity at 100 uM after 5 mins; type: functional
[7] = Antioxidant activity assessed as superoxide radical scavenging activity at 100 uM after 5 mins by NBT reduction assay; type: functional
Outline: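 Superoxide scavenging by NBT reduction in buffer (100 mM, pH 7.4) with NBT and sample (0.1 mM). The reaction was started by adding PMS, incubated 5 min at room temperature, and read by absorbance at 560 nm.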

inhibition [2]: 61.7%
Structure (SMILES): COc1cc(OC)c(-c2ccnn2C)c(O)c1C(=O)c1cccc(F)c1
Activity [1]: 34.5%
Activity (Rattus norvegicus [3]): 0.92 mL
Activity (Rattus norvegicus [4]): 1.63 mL
Activity (Rattus norvegicus [5]): 1.2 mL

inhibition [2]: 58.3%
Structure (SMILES): COc1cc(OC)c(-c2ccnn2C)c(O)c1C(=O)c1cccc(Cl)c1Cl
Activity [1]: 29.6%
Activity (Rattus norvegicus [3]): 0.9 mL
Activity (Rattus norvegicus [4]): 1.29 mL
Activity (Rattus norvegicus [5]): 1.39 mL

inhibition [2]: 52.4%
Structure (SMILES): COc1cc(OC)c(-c2ccnn2C)c(O)c1C(=O)c1cc(Cl)ccc1Cl
Activity [1]: 31.2%
Activity (Rattus norvegicus [3]): 1.01 mL
Activity (Rattus norvegicus [4]): 1.11 mL
Activity (Rattus norvegicus [5]): 1.1 mL

inhibition [2]: 55.8%
Structure (SMILES): COc1cc(OC)c(-c2ccnn2C)c(O)c1C(=O)c1ccc(F)cc1F
Activity [1]: 43.6%
Activity (Rattus norvegicus [3]): 1.12 mL
Activity (Rattus norvegicus [4]): 1.17 mL
Activity (Rattus norvegicus [5]): 1.05 mL

inhibition [2]: 57.5%
Structure (SMILES): COc1cc(OC)c(-c2ccnn2C)c(O)c1C(=O)c1ccccc1
Activity [1]: 36.2%
Activity (Rattus norvegicus [3]): 0.81 mL
Activity (Rattus norvegicus [4]): 1.22 mL
Activity (Rattus norvegicus [5]): 1.11 mL

inhibition [2]: 55.8%
Structure (SMILES): COc1cc(OC)c(-c2ccnn2C)c(O)c1C(=O)c1cccc(C(F)(F)F)c1
Activity [1]: 28%
Activity (Rattus norvegicus [3]): 0.93 mL
Activity (Rattus norvegicus [4]): 1.55 mL
Activity (Rattus norvegicus [5]): 1.44 mL

Structure (SMILES): O=C1O[C@H]([C@@H](O)CO)C(O)=C1O
Activity [1]: 81.5%
Activity [6]: 52%
Activity [7]: 78.3%

inhibition [2]: 61.4%
Structure (SMILES): COc1ccc(C(=O)c2c(OC)cc(OC)c(-c3ccnn3C)c2O)cc1
Activity [1]: 48.9%
Activity (Rattus norvegicus [3]): 0.89 mL
Activity (Rattus norvegicus [4]): 0.99 mL
Activity (Rattus norvegicus [5]): 0.89 mL

inhibition [2]: 59.1%
Structure (SMILES): COc1cc(OC)c(-c2ccnn2C)c(O)c1C(=O)c1cccc(Br)c1
Activity [1]: 40.2%
Activity (Rattus norvegicus [3]): 0.92 mL
Activity (Rattus norvegicus [4]): 0.91 mL
Activity (Rattus norvegicus [5]): 1 mL

Structure (SMILES): COc1ccc2c(c1)c(CC(=O)O)c(C)n2C(=O)c1ccc(Cl)cc1 [INDOMETHACIN]
Activity (Rattus norvegicus [3]): 0.86 mL
Activity (Rattus norvegicus [4]): 0.78 mL
Activity (Rattus norvegicus [5]): 0.95 mL

inhibition [2]: 58.3%
Structure (SMILES): COc1cc(OC)c(-c2ccnn2C)c(O)c1C(=O)c1ccccc1F
Activity [1]: 31.5%
Activity (Rattus norvegicus [3]): 1.1 mL
Activity (Rattus norvegicus [4]): 0.96 mL
Activity (Rattus norvegicus [5]): 1.06 mL

inhibition [2]: 61.7%
Structure (SMILES): COc1cc(OC)c(-c2ccnn2C)c(O)c1C(=O)c1ccc(Cl)cc1Cl
Activity [1]: 26.1%
Activity (Rattus norvegicus [3]): 0.59 mL
Activity (Rattus norvegicus [4]): 1.62 mL
Activity (Rattus norvegicus [5]): 1.22 mL
